KCNQ1 block – blocks the human KCNQ1 potassium channel; P51787; CHO-K1 KCNQ1, FluxOR thallium flux fluorescence; active compounds read high; B-score at 10 µM; actives 1.3% (n = 310,000);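 active means compounds whose thallium flux B-score, printed positive for inhibition, exceeds three library SD while starting fluorescence stays within three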;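 further: channel opened by potassium depolarization with thallium stimulus after 20 min compound exposure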
hERG rescue – shields human hERG channel from block by proarrhythmic agents; CHO-hERG, FluxOR thallium flux, dofetilide IC70 present; Q12809; activation (rescue from dofetilide block), less the hit threshold, % at 10 µM; AID 1511; actives 0.51% (n = 310,000);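 active means activation above the mean of controls blocked by dofetilide plus 5 SD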;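 further: thallium influx through hERG after potassium depolarization seen as dye fluorescence rise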
KCNQ1 pot – human KCNQ1 channel potentiation or activation; CHO-K1 KCNQ1, thallium flux FluxOR fluorescence; active compounds read high; B-score at 10 µM; actives 0.35% (n = 310,000); P51787; AID 2648;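 active means fluorescence ratio B-score, a plate-corrected score, at least three library SD, with initial intensity B-score within 5 SD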
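System: Stable KCNQ1 CHO-K1 line | Incubation: 90 min dye loading and 20 min compound exposure, both at room temperature | Measure: Ratio B score | Medium: Assay buffer for compound exposure, DMSO matched across wells | Compound dosing: Single-concentration screen | Probe or stimulus: K+/Tl+ depolarizing stimulus | Measured by: Kinetic FluxOR fluorescence, 10 s baseline plus 110 s post-stimulus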
KCNK3 block – human KCNK3 channel inhibition, primary screen; actives 0.84% (n = 340,000); B-score at 10 µM; CHO-KCNK3 thallium flux, FluxOR fluorescence; active compounds read low;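 active means B-score under library mean minus 4 SD, starting fluorescence ratio at most library mean plus 5 SD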;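 further: more negative B-score means stronger inhibition of thallium flux through KCNK3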
KCNK9 block – inhibitors of human KCNK9 two-pore domain potassium channel; Q9NPC2; AID 488922; actives 1.2% (n = 310,000); HEK293 KCNK9, FluxOR thallium flux fluorescence; active compounds read low; B-score at 10 µM;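 active means ratio B-score over 3 SD below the library mean, with starting fluorescence within 5 SD of its mean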;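 further: negative B-score means less thallium flux so channel inhibition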
Kir21 inh – blocks the mouse Kir2.1 inward-rectifier potassium channel; HEK293-Kir2.1, FluxOR thallium flux fluorescence; active compounds read low; P35561; AID 1672; B-score at 10 µM; actives 0.85% (n = 310,000);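 active means fluorescence ratio B-score at or below minus 3 SD of library scores, with starting-brightness B-score within 2 SD, cut at about -4.2 in these data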;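 further: channel flux triggered by added potassium and thallium sulfate stimulus; B-score of peak minus minimum fluorescence over baseline after thallium stimulus; more negative B-score means stronger Kir2.1 block with less thallium influx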
KCNQ1 inh valid – confirmation of human KCNQ1 potassium channel inhibitors. shares compounds with KCNQ1 block. KCNQ1 cell line, FluxOR thallium flux fluorescence. inhibition, % at 10 µM. actives 93% (n = 1,600);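 active means primary screen active, with duplicate mean exceeding buffer control mean plus 3 SD of buffer wells, cut at about 28% in these data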;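 further: 0% = buffer control ratio and 100% = XE991 inhibitor control ratio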
CHO KCNQ1 ctr – activity in parental CHO cells lacking KCNQ1; shares compounds with KCNQ1 block; actives 21% (n = 1,600); parental CHO-K1, FluxOR thallium flux fluorescence ratio; active compounds read low; zero means no signal rise above baseline; fluorescence ratio (Tl flux) at 10 µM;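 active means mean of duplicate thallium-flux fluorescence ratios in parental host cells more than 5 SD below the buffer control mean, cut at about 0.38 in these data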;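 further: ratio is peak minus minimum fluorescence divided by baseline fluorescence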
KCNQ1 ephys val – confirmation of human KCNQ1 potassium channel inhibitors by electrophysiology. calls only at 10 µM. actives 20% (n = 490). shares compounds with KCNQ1 block. AID 624120. KCNQ1-CHO cells, automated patch clamp current;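 active means KCNQ1 current drop exceeding 3 SD of negative control wells, seen in both duplicate runs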;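 further: steady state current during a 2 s step from -80 to +40 mV; negative values mean current inhibition and positive values mean potentiation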
KCNQ2 spec – KCNQ1 inhibitor that also blocks rat KCNQ2 channel. KCNQ2 cells, FluxOR thallium flux fluorescence. AID 651746. shares compounds with KCNQ1 block. actives 71% (n = 1,600). inhibition, % at 10 µM;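 active means mean percent inhibition of the KCNQ2 thallium signal more than 5 SD above the buffer-only control wells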;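 further: KCNQ2 expressed in CHO cells; 0% = buffer control wells and 100% = XE-991 inhibitor control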
Target sequence (O88943 whole entry, looked up): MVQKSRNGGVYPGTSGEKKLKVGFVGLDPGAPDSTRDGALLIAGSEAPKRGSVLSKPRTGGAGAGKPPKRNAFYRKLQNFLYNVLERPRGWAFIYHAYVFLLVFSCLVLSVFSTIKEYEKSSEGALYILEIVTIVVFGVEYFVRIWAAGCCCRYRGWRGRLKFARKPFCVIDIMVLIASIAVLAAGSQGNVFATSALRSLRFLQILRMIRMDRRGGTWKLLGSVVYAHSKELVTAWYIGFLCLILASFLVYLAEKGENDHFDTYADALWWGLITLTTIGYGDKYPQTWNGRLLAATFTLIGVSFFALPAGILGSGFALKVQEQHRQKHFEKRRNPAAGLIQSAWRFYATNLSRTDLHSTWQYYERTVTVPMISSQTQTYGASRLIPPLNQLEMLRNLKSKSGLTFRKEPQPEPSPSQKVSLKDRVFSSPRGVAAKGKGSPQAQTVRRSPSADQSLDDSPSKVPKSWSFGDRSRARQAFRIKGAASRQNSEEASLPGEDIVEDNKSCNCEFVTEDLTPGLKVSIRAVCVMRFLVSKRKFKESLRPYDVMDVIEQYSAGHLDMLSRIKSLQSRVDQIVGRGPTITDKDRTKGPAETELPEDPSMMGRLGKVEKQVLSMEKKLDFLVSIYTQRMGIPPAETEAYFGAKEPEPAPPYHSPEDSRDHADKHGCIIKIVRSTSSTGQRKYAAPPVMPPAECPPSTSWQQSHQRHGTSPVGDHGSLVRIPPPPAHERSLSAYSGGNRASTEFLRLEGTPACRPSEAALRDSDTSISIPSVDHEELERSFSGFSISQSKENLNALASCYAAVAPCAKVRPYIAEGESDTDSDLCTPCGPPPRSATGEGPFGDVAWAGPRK
KCNQ1 KCNE1 spec – selectivity of KCNQ1 inhibitors: inhibition of human KCNQ1/KCNE1 channel. shares compounds with KCNQ1 block. KCNQ1/KCNE1 cells, FluxOR thallium flux fluorescence. inhibition, % at 10 µM. actives 77% (n = 1,600). AID 652147;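 active means mean percent inhibition of duplicate wells above the buffer-only control mean plus 3 SD of those controls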;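 further: 0% = buffer only wells and 100% = XE-991 inhibitor control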
* = called active by the depositor. Shown are actives, neighbours in structure and some others; about 3.7% of the full set was active somewhere.

For CCc1nc(SCC(=O)Nc2nnc(CC)s2)c2c(C)c(C)sc2n1 the results were KCNQ1 block inactive, hERG rescue -1.1, KCNQ1 pot inactive, KCNK3 block inactive, KCNK9 block inactive and Kir21 inh 1.41.
`O=C1CCN(Cc2ccccc2)CCN1CCOc1ccccc1` gave KCNQ1 block 6*, hERG rescue -4.2, KCNQ1 pot inactive, KCNK3 block inactive, KCNK9 block inactive, Kir21 inh -0.3, KCNQ1 inh valid 0.0, CHO KCNQ1 ctr 0.508, KCNQ2 spec inactive and KCNQ1 KCNE1 spec inactive.
`Cc1cc(C)c(-c2cc(NC(=O)COC(=O)c3ccc(NC(=O)CC#N)cc3)n(-c3ccccc3)n2)cc1C` gave KCNQ1 block 6*, hERG rescue -8.6, KCNQ1 pot inactive, KCNK3 block inactive, KCNK9 block inactive, Kir21 inh -0.62, KCNQ1 inh valid 156.0*, CHO KCNQ1 ctr 0.471, KCNQ1 ephys val inactive, KCNQ2 spec 64.0%* and KCNQ1 KCNE1 spec 137.0%*.
`CCC(C)(C)C1CCC2(CC1)NC(=O)N(CC(=O)N(C)Cc1ccc3c(c1)OCCO3)C2=O` (centres undefined) gave KCNK3 block inactive.
For Cc1csc2ncnc(NC3CCN(Cc4ccccc4)CC3)c12 the results were KCNQ1 block 8*, hERG rescue -17.0, KCNQ1 pot inactive, KCNK3 block inactive, KCNK9 block inactive, Kir21 inh -0.84, KCNQ1 inh valid 26.0*, CHO KCNQ1 ctr 0.532, KCNQ2 spec inactive and KCNQ1 KCNE1 spec 57.0%*.
Screening CCN(CC)C1Oc2cc3c(cc2C(c2cc(OC)c(OC)c(OC)c2)C1C)OCO3 (centres undefined) returned KCNK3 block inactive.
`COC(=O)c1ccc(NC(=O)c2ccc(NC(=O)c3ccco3)cc2)cc1` gave KCNQ1 block 6*, hERG rescue -4.1, KCNQ1 pot inactive, KCNK3 block inactive, KCNK9 block inactive, Kir21 inh -0.31, KCNQ1 inh valid 0.0, CHO KCNQ1 ctr 0.508, KCNQ2 spec inactive and KCNQ1 KCNE1 spec 55.0%*.
Screening COc1ccc(C(=O)C(CCCCC(CN(C)C)C(=O)c2ccc(OC)cc2)CN(C)C)cc1 (centres undefined) returned KCNQ1 block inactive, hERG rescue -11.0, KCNQ1 pot inactive, KCNK3 block inactive, KCNK9 block inactive and Kir21 inh -2.8.
`Cn1c(O)c(/C=N/NC(=O)c2cc3ccccc3cc2O)c2ccccc21` gave KCNQ1 block 17*, hERG rescue -24.3, KCNQ1 pot inactive, KCNK3 block inactive, KCNK9 block inactive, Kir21 inh -6.29, KCNQ1 inh valid 101.0*, CHO KCNQ1 ctr 0.321*, KCNQ2 spec inactive and KCNQ1 KCNE1 spec inactive.
`O=C(/C=C/c1cccc(F)c1)NCCCn1ccnc1` gave KCNQ1 block inactive, hERG rescue -5.2, KCNQ1 pot inactive, KCNK3 block inactive, KCNK9 block inactive and Kir21 inh -1.73.
Screening CCOC(=O)C1CCN(c2cc3c(cc2NC(=O)c2ccccc2)n(C)c(=O)n3C)CC1 returned KCNQ1 block inactive, hERG rescue -10.3, KCNQ1 pot inactive, KCNK3 block inactive, KCNK9 block inactive and Kir21 inh 0.86.
`CC(C(=O)NCc1ccccc1)N1C(=O)c2ccccc2C1=O` (centres undefined) gave KCNQ1 block 7*, hERG rescue -6.1, KCNQ1 pot inactive, KCNK3 block inactive, KCNK9 block inactive, Kir21 inh 1.38, KCNQ1 inh valid 28.5*, CHO KCNQ1 ctr 0.445, KCNQ2 spec inactive and KCNQ1 KCNE1 spec inactive.
For Cn1ccnc1SCC(=O)NC1(C#N)CCCCC1 the results were KCNQ1 block inactive, hERG rescue -12.0, KCNQ1 pot inactive, KCNK3 block inactive, KCNK9 block inactive and Kir21 inh 0.69.
For O=c1c2ccccc2nc(SCc2cccc(F)c2)n1C1CCCC1 the results were KCNQ1 block 7*, hERG rescue -19.4, KCNQ1 pot inactive, KCNK3 block inactive, KCNK9 block inactive, Kir21 inh -1.02, KCNQ1 inh valid 96.5*, CHO KCNQ1 ctr 0.487, KCNQ1 ephys val inactive, KCNQ2 spec 81.3%* and KCNQ1 KCNE1 spec 113.5%*.
Cc1ccc(S(=O)(=O)N(C)C)cc1NC(=O)CN1CCN(Cc2ccccc2)CC1 was read as KCNQ1 block inactive, hERG rescue -8.4, KCNQ1 pot inactive, KCNK3 block inactive, KCNK9 block inactive and Kir21 inh -3.56.
For O=C(CSc1nc2ccccc2s1)N1c2ccccc2Sc2ccc(Cl)cc21 the results were KCNQ1 block inactive, hERG rescue -7.3, KCNQ1 pot inactive, KCNK3 block inactive, KCNK9 block inactive and Kir21 inh -1.15.
CC(C)(C)c1ccc(C2=CSC3=NCCN23)cc1 was read as KCNQ1 block 7*, hERG rescue -2.2, KCNQ1 pot inactive, KCNK3 block inactive, KCNK9 block inactive, Kir21 inh -1.65, KCNQ1 inh valid 43.0*, CHO KCNQ1 ctr 0.457, KCNQ2 spec inactive and KCNQ1 KCNE1 spec 46.5%*.
Screening Cc1ccc(NC(=O)CSCC(=O)Nc2ccccc2N2CCCCC2)cc1 returned KCNQ1 block 8*, hERG rescue -15.7, KCNQ1 pot inactive, KCNK3 block inactive, KCNK9 block inactive, Kir21 inh -2.09, KCNQ1 inh valid 114.5*, CHO KCNQ1 ctr 0.424, KCNQ1 ephys val active, KCNQ2 spec inactive and KCNQ1 KCNE1 spec 167.5%*.
